Legend:
[1] = Lipophilicity, log D of the compound; assay type: physicochemical; conditions: octanol/water
[2] = Plasma protein binding in baboon; assay type: ADME, cell-free; conditions: papio hamadryas, read-out: PPB (converted)
Summary of the method: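 [11C]-labelled drug was incubated 10 min at room temperature in pooled plasma from at least 4 baboons. Total radioactivity was counted, then the sample was ultrafiltered by centrifugation (10 min) and the filtrate counted. Result is expressed as % free fraction in plasma.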

[3] = Biodistribution in ip dosed cat brain; assay type: ADME, organism-based, Felis catus; conditions: in vivo
[4] = Biodistribution in human CSF at 8.5 mg/kg, po after 2 hrs; assay type: ADME, organism-based, Cerebrospinal fluid; parameters: dose 8.5 mg/kg, route oral; conditions: read-out: Drug uptake
[5] = Biodistribution in human CSF at 108.7 mg, po after 1 hr; assay type: ADME, organism-based, Cerebrospinal fluid; conditions: read-out: Drug uptake
[6] = Biodistribution in human lung at 108.7 mg, iv after 3 hrs; assay type: ADME, organism-based; conditions: read-out: Drug uptake
[7] = Biodistribution in baboon Liver at 170 mg, iv after 15 mins; assay type: ADME, organism-based; conditions: papio hamadryas, read-out: Drug uptake
Summary of the method: (§1)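 Micro-dose [11C]-labelled drug given i.v. via a radial arm vein to baboons anaesthetised with ketamine (10 mg/kg i.m.), then maintained on oxygen, nitrous oxide and isoflurane (1–4%). Torso PET regions of interest were drawn by hand to give time-activity curves in %ID/cc. µg/ml values were estimated assuming a 10 mg/kg dose, a 17 kg baboon and signal coming from intact drug.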

[8] = Biodistribution in baboon Liver at 170 mg, iv after 90 mins; assay type: ADME, organism-based; conditions: papio hamadryas, read-out: Drug uptake; summary of the method: as §1
[9] = Biodistribution in baboon Liver at 170 mg, iv after 60 mins; assay type: ADME, organism-based; conditions: papio hamadryas, read-out: Drug uptake; summary of the method: as §1
[10] = Biodistribution in baboon Liver at 170 mg, iv after 30 mins; assay type: ADME, organism-based; conditions: papio hamadryas, read-out: Drug uptake; summary of the method: as §1
[11] = Biodistribution in baboon whole brain at 170 mg, iv after 30 mins; assay type: ADME, organism-based; conditions: papio hamadryas, read-out: Drug uptake
Summary of the method: (§2)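 Brain PET ran 90 min after i.v. [11C]-labelled drug in anaesthetised baboons. Whole-brain regions of interest gave time-activity curves in %ID/cc. µg/ml values were estimated from baboon weight (17 kg) and the recommended human daily dose per kg, assuming signal comes from intact drug.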

[12] = Biodistribution in baboon whole brain at 170 mg, iv after 60 mins; assay type: ADME, organism-based; conditions: papio hamadryas, read-out: Drug uptake; summary of the method: as §2
[13] = Biodistribution in baboon whole brain at 170 mg, iv after 90 mins; assay type: ADME, organism-based; conditions: papio hamadryas, read-out: Drug uptake; summary of the method: as §2
[14] = Biodistribution in baboon heart at 170 mg, iv after 15 mins; assay type: ADME, organism-based; conditions: papio hamadryas, read-out: Drug uptake; summary of the method: as §1
[15] = Biodistribution in baboon lung at 170 mg, iv after 15 mins; assay type: ADME, organism-based; conditions: papio hamadryas, read-out: Drug uptake; summary of the method: as §1
[16] = Biodistribution in baboon kidney cortex at 170 mg, iv after 15 mins; assay type: ADME, organism-based; conditions: papio hamadryas, read-out: Drug uptake; summary of the method: as §1
[17] = Biodistribution in baboon kidney medulla at 170 mg, iv after 15 mins; assay type: ADME, organism-based; conditions: papio hamadryas, read-out: Drug uptake; summary of the method: as §1
[18] = Biodistribution in baboon gallbladder at 170 mg, iv after 15 mins; assay type: ADME, organism-based, Gall bladder; conditions: papio hamadryas, read-out: Drug uptake; summary of the method: as §1
[19] = Biodistribution in baboon plasma at 170 mg, iv after 15 mins; assay type: ADME, organism-based; conditions: papio hamadryas, read-out: Drug uptake
Summary of the method: (§3)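 Anaesthetised baboons received [11C]-labelled drug i.v. (radial arm vein) by PET protocol. Arterial blood was drawn from a popliteal catheter every 5 s for 2 min, then at 2–90 min. Plasma activity is given as %ID/cc. µg/ml values were estimated from the human daily dose per kg scaled to a 17 kg baboon, assuming signal comes from intact drug.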

[20] = Biodistribution in baboon heart at 170 mg, iv after 30 mins; assay type: ADME, organism-based; conditions: papio hamadryas, read-out: Drug uptake; summary of the method: as §1
[21] = Biodistribution in baboon lung at 170 mg, iv after 30 mins; assay type: ADME, organism-based; conditions: papio hamadryas, read-out: Drug uptake; summary of the method: as §1
[22] = Biodistribution in baboon kidney cortex at 170 mg, iv after 30 mins; assay type: ADME, organism-based; conditions: papio hamadryas, read-out: Drug uptake; summary of the method: as §1
[23] = Biodistribution in baboon kidney medulla at 170 mg, iv after 30 mins; assay type: ADME, organism-based; conditions: papio hamadryas, read-out: Drug uptake; summary of the method: as §1
[24] = Biodistribution in baboon gallbladder at 170 mg, iv after 30 mins; assay type: ADME, organism-based, Gall bladder; conditions: papio hamadryas, read-out: Drug uptake; summary of the method: as §1
[25] = Biodistribution in baboon plasma at 170 mg, iv after 30 mins; assay type: ADME, organism-based; conditions: papio hamadryas, read-out: Drug uptake; summary of the method: as §3
[26] = Biodistribution in baboon heart at 170 mg, iv after 60 mins; assay type: ADME, organism-based; conditions: papio hamadryas, read-out: Drug uptake; summary of the method: as §1
[27] = Biodistribution in baboon lung at 170 mg, iv after 60 mins; assay type: ADME, organism-based; conditions: papio hamadryas, read-out: Drug uptake; summary of the method: as §1
[28] = Biodistribution in baboon kidney cortex at 170 mg, iv after 60 mins; assay type: ADME, organism-based; conditions: papio hamadryas, read-out: Drug uptake; summary of the method: as §1
[29] = Biodistribution in baboon kidney medulla at 170 mg, iv after 60 mins; assay type: ADME, organism-based; conditions: papio hamadryas, read-out: Drug uptake; summary of the method: as §1
[30] = Biodistribution in baboon gallbladder at 170 mg, iv after 60 mins; assay type: ADME, organism-based, Gall bladder; conditions: papio hamadryas, read-out: Drug uptake; summary of the method: as §1
[31] = Biodistribution in baboon plasma at 170 mg, iv after 60 mins; assay type: ADME, organism-based; conditions: papio hamadryas, read-out: Drug uptake; summary of the method: as §3
[32] = Biodistribution in baboon heart at 170 mg, iv after 90 mins; assay type: ADME, organism-based; conditions: papio hamadryas, read-out: Drug uptake; summary of the method: as §1
[33] = Biodistribution in baboon lung at 170 mg, iv after 90 mins; assay type: ADME, organism-based; conditions: papio hamadryas, read-out: Drug uptake; summary of the method: as §1
[34] = Biodistribution in baboon kidney cortex at 170 mg, iv after 90 mins; assay type: ADME, organism-based; conditions: papio hamadryas, read-out: Drug uptake; summary of the method: as §1
[35] = Biodistribution in baboon kidney medulla at 170 mg, iv after 90 mins; assay type: ADME, organism-based; conditions: papio hamadryas, read-out: Drug uptake; summary of the method: as §1
[36] = Biodistribution in baboon gallbladder at 170 mg, iv after 90 mins; assay type: ADME, organism-based, Gall bladder; conditions: papio hamadryas, read-out: Drug uptake; summary of the method: as §1
[37] = Biodistribution in baboon plasma at 170 mg, iv after 90 mins; assay type: ADME, organism-based; conditions: papio hamadryas, read-out: Drug uptake; summary of the method: as §3
[38] = Biodistribution in mouse whole brain at 10 mg/kg, sc after 30 mins; assay type: ADME, organism-based; parameters: dose 10 mg/kg, route subcutaneous; conditions: read-out: Drug uptake
[39] = Biodistribution in mouse whole brain at 10 mg/kg, sc after 60 mins; assay type: ADME, organism-based; parameters: dose 10 mg/kg, route subcutaneous; conditions: read-out: Drug uptake

Structure (SMILES): NC(=O)c1cnccn1 [PYRAZINAMIDE]
- logD [1]: -0.41
- fraction unbound [2]: 0.0868

Structure (SMILES): NNC(=O)c1ccncc1 [ISONIAZID]
- fraction unbound [2]: 0.0537
- Drug uptake [3]: 0.02 µg/g
- concentration at 2 h [4]: 1.9 µg/mL
- concentration at 1 h [5]: 0.31 µg/mL

Structure (SMILES): CO[C@H]1/C=C/O[C@@]2(C)Oc3c(C)c(O)c4cc(c(/C=N/N5CCN([11CH3])CC5)c(O)c4c3C2=O)NC(=O)/C(C)=C\C=C\C(C)[C@H](O)[C@@H](C)[C@@H](O)[C@@H](C)[C@H](OC(C)=O)[C@@H]1C (stereo not given in full)
- concentration at 3 h [6]: 1790 ng/g
- concentration at 0.25 h [7]: 259 µg/mL
- concentration at 1.5 h [8]: 300 µg/mL
- concentration at 1 h [9]: 288 µg/mL
- concentration at 0.5 h [10]: 276 µg/mL
- concentration at 0.5 h [11]: 1.09 µg/mL
- concentration at 1 h [12]: 0.912 µg/mL
- concentration at 1.5 h [13]: 1.21 µg/mL
- concentration at 0.25 h [14]: 7.28 µg/mL
- concentration at 0.25 h [15]: 5.03 µg/mL
- concentration at 0.25 h [16]: 15.8 µg/mL
- concentration at 0.25 h [17]: 36.4 µg/mL
- concentration at 0.25 h [18]: 121 µg/mL
- concentration at 0.25 h [19]: 2.81 µg/mL
- concentration at 0.5 h [20]: 5.28 µg/mL
- concentration at 0.5 h [21]: 2.83 µg/mL
- concentration at 0.5 h [22]: 6.34 µg/mL
- concentration at 0.5 h [23]: 11.6 µg/mL
- concentration at 0.5 h [24]: 586 µg/mL
- concentration at 0.5 h [25]: 1.5 µg/mL
- concentration at 1 h [26]: 1.93 µg/mL
- concentration at 1 h [27]: 2.53 µg/mL
- concentration at 1 h [28]: 0.43 µg/mL
- concentration at 1 h [29]: 6.73 µg/mL
- concentration at 1 h [30]: 983 µg/mL
- concentration at 1 h [31]: 1.14 µg/mL
- concentration at 1.5 h [32]: 6.8 µg/mL
- concentration at 1.5 h [33]: 6.78 µg/mL
- concentration at 1.5 h [34]: 8.19 µg/mL
- concentration at 1.5 h [35]: 9.44 µg/mL
- concentration at 1.5 h [36]: 1010 µg/mL
- concentration at 1.5 h [37]: 1.16 µg/mL

Structure (SMILES): NN[14C](=O)c1ccncc1
- concentration at 0.5 h [38]: 4400 ng/g
- concentration at 1 h [39]: 3200 ng/g

Source: ChEMBL document CHEMBL1156308 (J Med Chem, 2010)
